High-throughput results: PubChem BioAssay, Broad Institute
Shown are actives, neighbours in structure and some others; about 3% of the full set was active somewhere.
MITF act – activators of MITF-driven TRPM1 promoter reporter, primary screen, cell-based, SK-MEL-5, luciferase, single point. SK-MEL-5 TRPM1-promoter luciferase, 24 h; % of positive control, neutral wells = 0. activation, % at 12.5 µM. 0.75% of 300,000 active;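 active = mean activation of at least 80% with every replicate also reaching 80%; inconclusive = mean reaches 80% but some replicate falls short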;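 also: 0% = neutral control wells and 100% = parthenolide positive control wells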
esBAF inh – Bmi1 luciferase reporter increase in mESCs, primary screen, esBAF inhibitor project, mouse ES cells, Bmi1 luciferase knock-in, single point; AID 602393, 2012; 2% of 350,000 active; reporter increase, % at 12.5 µM; 24 h; 100% = twice the neutral-well signal; in the data active = activation above about 40%; inconclusive = no clear call, values can overlap the other calls;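 also: 0% = median of the plate's neutral control wells and 100% = double that signal; a rise in the Bmi1 reporter signal indicates esBAF inhibition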
Casp6 inh – human caspase-6 inhibitors, primary screen, biochemical, VEID-R110 fluorescence, single point, set 2 | P55212 | purified caspase-6, Z-VEID-R110 cleavage fluorescence | inhibition, % at 12.5 µM | 0.53% of 350,000 active | AID 686996, 2013;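 active = mean inhibition across replicates at least about 35%, with every replicate also reaching that limit, limit read from the data; inconclusive = only one of the two criteria met; inactive = neither criterion met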;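 also: 0% = median of neutral control wells and 100% = no fluorescence left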
Target sequence (P55212 24-179 limits assumed): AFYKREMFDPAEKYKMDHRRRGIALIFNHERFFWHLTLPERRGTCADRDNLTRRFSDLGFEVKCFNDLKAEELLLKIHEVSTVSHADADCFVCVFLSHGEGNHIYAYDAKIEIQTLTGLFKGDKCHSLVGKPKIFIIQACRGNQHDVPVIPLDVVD
Target sequence (P55212 194-293 limits assumed): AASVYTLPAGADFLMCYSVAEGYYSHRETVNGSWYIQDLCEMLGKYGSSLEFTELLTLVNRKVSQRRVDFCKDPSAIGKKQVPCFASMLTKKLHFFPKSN
NSD2 HMT inh – NSD2 histone methyltransferase inhibitors, primary screen, biochemical, AlphaScreen, single concentration, set 2 | NSD2 peptide methylation, 120 min | inhibition, % at 12.5 µM | 0.54% of 310,000 active | Histone-lysine N-methyltransferase NSD2 (Homo sapiens), O96028; in the data active = inhibition above about 50%
XiGFP reactiv – activators of inactive X chromosome reactivation, primary screen, imaging, XiGFP fibroblasts, GFP high-content imaging, set 2. XiGFP mouse fibroblasts, % GFP-positive cells imaging, 3 d; cells co-treated with 5-aza-dC sensitizer; scaled so ellipticine positive control = 100%. activation, % at 7.58 µM. 0.055% of 360,000 active;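 active = mean normalized replicate activation at least 10% and every replicate at or above 10%; inconclusive = only one of the two criteria met; inactive = mean below 10% and not all replicates reach 10%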;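 also: 0% = median of on-plate neutral control wells and 100% = ellipticine 6 µM median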
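System: XiGFP fibroblasts, SV40-immortalized. Medium: DMEM plus 5-aza-dC sensitizer. Doses: single point. Timing: 3 d treatment, 15 min room-temperature fixation. Control set: ellipticine 6 µM.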
Wnt bcat act – Wnt/beta-catenin pathway activators, primary screen, cell-based, plate reader, single point | AID 743398, 2014 | Wnt/beta-catenin reporter cell assay, activator | activation, % at 9.35 µM | 1.2% of 300,000 active; in the data active = activation above about 30%, passing the limit was not always enough; inconclusive = no clear call, values can overlap the other calls;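 also: 0% = neutral control wells and 100% = positive control wells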
esBAF Ring1 qPCR – Ring1 mRNA increase in mouse ESCs, confirmation, esBAF inhibitor project, cell-based, mouse ESC, RT-qPCR, cherry-pick | 550 tested, under 10 active | shares compounds with esBAF inh | mouse ESC E14, Ring1 mRNA RT-qPCR fold change | fold change at 33 µM;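 active = Ring1 gene expression raised more than 2-fold over untreated cells in both replicates at either tested dose; inconclusive = only one replicate above 2-fold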;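 also: Ring1 transcript normalised to actin housekeeping signal by TaqMan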
Fgf4 repress – Fgf4 mRNA decrease in mouse ESCs, confirmation, esBAF inhibitor project, cell-based, mouse ESC, RT-qPCR, cherry-pick; shares compounds with esBAF inh; mouse ESC E14, Fgf4 mRNA qPCR fold change; stronger effect = lower value; Fgf4 expression fold change at 33 µM; 4% of 550 active;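 active = Fgf4 expression under 0.8 fold of control in both repeat measurements at one or both tested doses; inconclusive = under 0.8 fold in just a single repeat measurement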;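 also: Fgf4 transcript normalised to actin in duplex TaqMan qPCR; cells exposed to compound for 24 h before lysis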
Bmi1 derepress – esBAF inhibition via Bmi1 de-repression, confirmation, cell-based, RT-qPCR, mouse ESC, single point, cherry-pick; shares compounds with esBAF inh; mouse ESE14 ES cells, Bmi1 mRNA qPCR fold; stronger effect = higher value; fold change at 33 µM; 550 tested, under 10 active;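 active = Bmi1 expression fold change above 6 at either tested concentration, seen in replicate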
A549 tox SP – A549 cell cytotoxicity, cytotoxicity control, plate reader, single point, cherry-pick | shares compounds with esBAF inh | cell viability change % (negative = cytotoxic), % at 25 µM, hits read low | 550 tested, under 10 active | AID 743188, 2013; call rule not given here
HepG2 tox SP – HepG2 cell cytotoxicity, cytotoxicity control, plate reader, single point, cherry-pick | activity change, negative = inhibition, % at 25 µM | shares compounds with esBAF inh | AID 743189, 2013 | stronger effect = lower value | 4% of 550 active; in the data active = activity change below about -50%
HEK293 cytotox SP – HEK293 cell cytotoxicity, cytotoxicity control, plate reader, single point, cherry-pick | 3% of 550 active | shares compounds with esBAF inh | activity change, negative = inhibition, % at 25 µM, hits read low; in the data active = activity change below about -38%, passing the limit was not always enough
An asterisk follows results filed as active; ? = inconclusive; . = not tested or not shown.

SMILES	MITF act	esBAF inh	Casp6 inh	NSD2 HMT inh	XiGFP reactiv	Wnt bcat act	esBAF Ring1 qPCR	Fgf4 repress	Bmi1 derepress	A549 tox SP	HepG2 tox SP	HEK293 cytotox SP
CCCC(=O)N1CCC2(CC1)CN(C(=O)Nc1ccc(F)cc1)[C@H](CO)c1c2c2ccc(OC)cc2n1C	.	.	.	.	0	.	.	.	.	.	.	.
C[C@H](CO)N1C[C@H](C)[C@@H](CN(C)S(=O)(=O)c2cccs2)OCCCC[C@H](C)Oc2ccc(NC(=O)CCCN(C)C)cc2C1=O	.	-3	-2	.	0	.	.	.	.	.	.	.
C[C@H](CO)N1C[C@H](C)[C@@H](CN(C)Cc2ccc(C(F)(F)F)cc2)Oc2ccc(NC(=O)C3CCCCC3)cc2CC1=O	.	-5	-5	.	1	.	.	.	.	.	.	.
Cc1ccc(C(=O)NCC(=O)Nc2ccc3c(c2)CCC3)cc1	46	72*	0	-3	0	-2	0.89	0.88	1.4	-2	-8	-8
O=C(O)c1ccc(/C=C2\COc3ccccc3C2=O)cc1	-9	4	5	1	0	3	.	.	.	.	.	.
O=C(CCc1nnc(C2(c3ccc(Cl)cc3)CCC2)o1)N1CCCC1	43	65*	-3	-5	0	29	0.9	0.94	1.3	-12	-12	-18
CC(=O)Nc1ccn(-c2ccccc2)n1	.	27	.	1	.	9	.	.	.	.	.	.
COc1ccc(C(=O)N=c2sc3ccccc3n2C)cc1OC	79	73*	0	0	0	43*	1.1	0.84	2.3	-6	0	7
CC(=O)Nc1ccc2c(c1)Cc1c(F)cccc1-2	42	83*	-1	-1	0	27	1.1	?	1.5	7	60	3
COc1cc(CN2CC3(CN(C(C)=O)C3)c3c([nH]c4cc(OC)ccc34)[C@@H]2CO)cc(OC)c1	.	.	.	.	0	.	.	.	.	.	.	.
CS(=O)(=O)c1ccc(Nc2nc(C(N)Cc3ccccc3)cs2)cc1 (configuration not stated)	.	1	-1	13	0	2	.	.	.	.	.	.
NC(=O)c1ccccc1-c1nc(-c2ccccc2)no1	.	74*	.	1	.	.	0.99	1.1	1.6	-8	-15	-7
CSc1nnc(NC(=O)C23CC4CC(CC(C4)C2)C3)s1	46	58*	-7	-5	0	13	1.1	?	1	-15	-22	-8
Cc1ccn2cc(C(=O)Nc3nnc(C)s3)nc2c1	?	55*	.	18	.	7	1	0.97	1.6	-9	-16	-6
